Reference: ChEMBL document CHEMBL1765003, “Discovery of (1S,2R,3R)-2,3-dimethyl-2-phenyl-1-sulfamidocyclopropanecarboxylates: novel and highly selective aggrecanase inhibitors” (J Med Chem, 2011)

What was measured:
[1] = biological target: Collagenase 3 (Homo sapiens, UniProt P45452); experiment: Inhibition of human recombinant MMP13 after 60 mins by fluorescence plate reader
How it was run: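 rh-MMP-13 at 40 ng/mL with 5 μM 7-MCA-Pro-CHA-Gly-NVal-His-Ala-DPA, in Tris-HCl pH 7.5/NaCl/CaCl₂/0.05% Brij-35. Pretreatment with inhibitor for 15 min at 25 °C, then substrate started the reaction. Fluorescence (ex 325/em 405 nm) read at 60 min. IC50 from three central linear points, averaged over ≥2 determinations.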

[2] = biological target: Matrix metalloproteinase-14 (Homo sapiens, UniProt P50281); experiment: Inhibition of human recombinant MMP14 after 60 mins by fluorescence plate reader
How it was run: (§1)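 Recombinant human enzyme at 20 ng/mL with 10 μM MOCAc-Lys-Pro-Leu-Gly-Leu-A2pr(Dnp)-Ala-Arg-NH₂, in 100 mM Tris-HCl pH 7.5, 150 mM NaCl, 10 mM CaCl₂, 0.05% Brij-35. Enzyme pretreated with inhibitor for 15 min at 25 °C, then substrate added. Fluorescence (ex 325, em 405 nm) read at 60 min. IC50 taken from three points in the linear range; mean of ≥2 determinations.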

[3] = biological target: T1, A disintegrin and metalloproteinase with thrombospondin motifs 4 (Homo sapiens, UniProt O75173); experiment: Inhibition of human recombinant aggrecanase 1 after 150 mins by fluorescence plate reader
T1 sequence (O75173 whole entry): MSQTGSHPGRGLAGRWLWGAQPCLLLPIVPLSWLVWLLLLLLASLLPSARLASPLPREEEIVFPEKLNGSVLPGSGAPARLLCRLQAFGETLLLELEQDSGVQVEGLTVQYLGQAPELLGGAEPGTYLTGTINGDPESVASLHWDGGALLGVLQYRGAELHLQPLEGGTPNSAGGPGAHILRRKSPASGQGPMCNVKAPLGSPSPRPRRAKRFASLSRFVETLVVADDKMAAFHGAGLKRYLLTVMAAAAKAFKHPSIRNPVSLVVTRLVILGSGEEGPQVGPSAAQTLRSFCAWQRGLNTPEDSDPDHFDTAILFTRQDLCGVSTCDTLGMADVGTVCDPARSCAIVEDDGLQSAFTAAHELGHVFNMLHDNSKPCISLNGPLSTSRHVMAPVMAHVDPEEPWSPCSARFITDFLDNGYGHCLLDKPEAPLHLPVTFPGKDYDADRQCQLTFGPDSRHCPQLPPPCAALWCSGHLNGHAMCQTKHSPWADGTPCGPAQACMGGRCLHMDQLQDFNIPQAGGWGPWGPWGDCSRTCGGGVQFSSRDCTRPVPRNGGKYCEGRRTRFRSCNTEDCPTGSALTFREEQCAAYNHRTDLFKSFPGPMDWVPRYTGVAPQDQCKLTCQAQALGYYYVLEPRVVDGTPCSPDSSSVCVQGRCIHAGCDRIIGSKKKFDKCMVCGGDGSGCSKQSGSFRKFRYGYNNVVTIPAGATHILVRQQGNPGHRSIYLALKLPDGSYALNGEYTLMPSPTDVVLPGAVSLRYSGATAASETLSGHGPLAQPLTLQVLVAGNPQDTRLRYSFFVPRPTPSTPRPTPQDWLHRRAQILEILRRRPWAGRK

[4] = biological target: Stromelysin-1 (Homo sapiens, UniProt P08254); experiment: Inhibition of human recombinant MMP3 after 60 mins by fluorescence plate reader
Sequence of Stromelysin-1 (P08254 whole entry): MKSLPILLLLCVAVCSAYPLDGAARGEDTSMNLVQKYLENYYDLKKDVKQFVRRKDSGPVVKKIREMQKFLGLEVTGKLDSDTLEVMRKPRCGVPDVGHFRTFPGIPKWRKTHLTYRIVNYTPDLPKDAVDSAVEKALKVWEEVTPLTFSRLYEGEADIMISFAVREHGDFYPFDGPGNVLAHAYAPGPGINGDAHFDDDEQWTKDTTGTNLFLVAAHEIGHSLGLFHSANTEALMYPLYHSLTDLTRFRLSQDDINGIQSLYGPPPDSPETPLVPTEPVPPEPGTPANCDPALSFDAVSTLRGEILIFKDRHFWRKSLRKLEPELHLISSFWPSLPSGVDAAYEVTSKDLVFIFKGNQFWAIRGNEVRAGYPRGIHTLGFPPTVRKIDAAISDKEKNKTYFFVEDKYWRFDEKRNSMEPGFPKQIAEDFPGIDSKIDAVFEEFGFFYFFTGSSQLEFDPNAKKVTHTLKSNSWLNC
How it was run: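 rh-MMP-3 at 40 ng/mL with 10 μM MOCAc-Arg-Pro-Lys-Pro-Val-Glu-Nva-Trp-Arg-Lys(Dnp)-NH₂, in Tris-HCl pH 7.5/NaCl/CaCl₂/Brij-35 buffer. Inhibitor preincubated for 15 min at 25 °C. Fluorescence (ex 325/em 405 nm) read at 60 min. IC50 from three central linear points; at least two determinations averaged.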

[5] = biological target: Matrix metalloproteinase-9 (Homo sapiens, UniProt P14780); experiment: Inhibition of human recombinant MMP9 after 60 mins by fluorescence plate reader
Sequence of Matrix metalloproteinase-9 (P14780 whole entry): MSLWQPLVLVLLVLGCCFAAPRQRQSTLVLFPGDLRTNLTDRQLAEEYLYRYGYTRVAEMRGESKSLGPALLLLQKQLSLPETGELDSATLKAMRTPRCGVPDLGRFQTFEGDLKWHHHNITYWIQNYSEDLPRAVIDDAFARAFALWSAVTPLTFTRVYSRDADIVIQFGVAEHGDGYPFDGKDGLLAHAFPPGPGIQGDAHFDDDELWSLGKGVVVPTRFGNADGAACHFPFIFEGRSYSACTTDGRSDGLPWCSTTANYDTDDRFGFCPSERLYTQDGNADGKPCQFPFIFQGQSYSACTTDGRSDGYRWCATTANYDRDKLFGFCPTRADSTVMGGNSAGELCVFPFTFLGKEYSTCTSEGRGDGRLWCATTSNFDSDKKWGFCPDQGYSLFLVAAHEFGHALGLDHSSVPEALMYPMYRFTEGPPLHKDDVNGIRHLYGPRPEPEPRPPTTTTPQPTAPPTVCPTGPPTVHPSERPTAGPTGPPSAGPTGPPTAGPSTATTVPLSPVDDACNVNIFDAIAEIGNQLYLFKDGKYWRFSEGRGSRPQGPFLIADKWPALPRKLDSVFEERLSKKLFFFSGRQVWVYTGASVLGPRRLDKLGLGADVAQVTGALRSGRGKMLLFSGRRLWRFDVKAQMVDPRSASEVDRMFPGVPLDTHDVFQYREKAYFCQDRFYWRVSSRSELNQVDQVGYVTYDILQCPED
How it was run: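 rh-MMP-9 at 4 ng/mL with 10 μM MOCAc-Pro-Leu-Gly-Leu-A2pr(Dnp)-Ala-Arg-NH₂, in 100 mM Tris-HCl pH 7.5, 150 mM NaCl, 10 mM CaCl₂, 0.05% Brij-35. Enzyme and inhibitor preincubated for 15 min at 25 °C before substrate. Fluorescence (ex 325/em 405 nm) read at 60 min. IC50 from three linear-range points; ≥2 runs averaged.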

[6] = biological target: Cytochrome P450 2D6 (Homo sapiens, UniProt P10635); experiment: Inhibition of CYP2D6 at up to 50 uM; type: ADME
Sequence of Cytochrome P450 2D6 (P10635 whole entry): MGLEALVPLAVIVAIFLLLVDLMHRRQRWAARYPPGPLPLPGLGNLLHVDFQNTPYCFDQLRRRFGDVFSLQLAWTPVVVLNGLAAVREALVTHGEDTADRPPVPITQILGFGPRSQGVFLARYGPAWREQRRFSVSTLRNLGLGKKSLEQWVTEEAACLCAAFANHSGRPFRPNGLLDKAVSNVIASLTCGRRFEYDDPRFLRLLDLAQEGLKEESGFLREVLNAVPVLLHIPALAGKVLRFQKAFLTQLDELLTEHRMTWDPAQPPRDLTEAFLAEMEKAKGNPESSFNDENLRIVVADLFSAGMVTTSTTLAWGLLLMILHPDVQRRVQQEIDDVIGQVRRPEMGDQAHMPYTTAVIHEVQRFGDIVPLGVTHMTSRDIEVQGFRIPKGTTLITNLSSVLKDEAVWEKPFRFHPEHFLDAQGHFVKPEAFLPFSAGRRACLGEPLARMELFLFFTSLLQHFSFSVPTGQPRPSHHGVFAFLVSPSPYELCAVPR

[7] = biological target: T2, Cytochrome P450 2A6 (Homo sapiens, UniProt P11509); experiment: Inhibition of CYP2A6 at up to 50 uM; type: ADME
T2 sequence (P11509 whole entry): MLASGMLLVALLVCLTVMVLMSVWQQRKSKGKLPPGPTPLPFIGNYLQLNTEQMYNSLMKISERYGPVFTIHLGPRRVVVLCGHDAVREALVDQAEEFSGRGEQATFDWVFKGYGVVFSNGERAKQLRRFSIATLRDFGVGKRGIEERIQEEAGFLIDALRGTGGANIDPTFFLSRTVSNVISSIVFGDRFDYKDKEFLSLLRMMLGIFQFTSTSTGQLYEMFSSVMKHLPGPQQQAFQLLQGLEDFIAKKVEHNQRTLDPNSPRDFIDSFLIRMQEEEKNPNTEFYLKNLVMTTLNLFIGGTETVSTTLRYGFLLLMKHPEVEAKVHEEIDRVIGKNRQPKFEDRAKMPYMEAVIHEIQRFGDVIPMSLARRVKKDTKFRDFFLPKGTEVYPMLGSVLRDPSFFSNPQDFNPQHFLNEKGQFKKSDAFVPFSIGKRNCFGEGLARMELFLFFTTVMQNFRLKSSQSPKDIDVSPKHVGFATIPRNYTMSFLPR

[8] = biological target: T3, Interstitial collagenase (Homo sapiens, UniProt P03956); experiment: Inhibition of human recombinant MMP1 after 60 mins by fluorescence plate reader; how it was run: as §1
T3 sequence (P03956 whole entry): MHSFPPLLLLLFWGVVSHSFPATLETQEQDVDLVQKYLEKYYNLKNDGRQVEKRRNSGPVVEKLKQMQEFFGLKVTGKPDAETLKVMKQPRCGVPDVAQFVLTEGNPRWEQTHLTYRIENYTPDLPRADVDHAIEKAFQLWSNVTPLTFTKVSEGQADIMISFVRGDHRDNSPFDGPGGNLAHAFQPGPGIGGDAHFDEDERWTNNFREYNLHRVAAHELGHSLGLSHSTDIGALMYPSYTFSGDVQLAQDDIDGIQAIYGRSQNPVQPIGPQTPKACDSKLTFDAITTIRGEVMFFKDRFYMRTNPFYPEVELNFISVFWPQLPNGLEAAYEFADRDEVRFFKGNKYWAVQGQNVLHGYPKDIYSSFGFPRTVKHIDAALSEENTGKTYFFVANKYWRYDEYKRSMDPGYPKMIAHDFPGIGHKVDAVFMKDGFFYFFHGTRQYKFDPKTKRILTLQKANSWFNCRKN

[9] = biological target: T4, Cytochrome P450 1A2 (Homo sapiens, UniProt P05177); experiment: Inhibition of CYP1A2 at up to 50 uM; type: ADME
T4 sequence (P05177 whole entry): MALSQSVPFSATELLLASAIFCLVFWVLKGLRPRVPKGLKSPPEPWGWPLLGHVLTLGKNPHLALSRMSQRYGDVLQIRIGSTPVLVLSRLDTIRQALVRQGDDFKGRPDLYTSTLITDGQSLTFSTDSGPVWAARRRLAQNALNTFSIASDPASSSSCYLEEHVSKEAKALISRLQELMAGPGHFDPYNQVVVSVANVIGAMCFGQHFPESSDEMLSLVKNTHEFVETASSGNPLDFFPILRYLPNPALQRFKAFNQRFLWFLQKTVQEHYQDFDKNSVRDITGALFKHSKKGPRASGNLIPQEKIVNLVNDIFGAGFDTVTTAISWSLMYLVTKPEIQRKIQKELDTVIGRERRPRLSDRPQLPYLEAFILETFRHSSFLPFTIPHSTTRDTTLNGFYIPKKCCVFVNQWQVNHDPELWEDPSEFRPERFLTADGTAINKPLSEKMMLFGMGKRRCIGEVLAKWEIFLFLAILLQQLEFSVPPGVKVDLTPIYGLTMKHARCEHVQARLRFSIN

[10] = biological target: Cytochrome P450 3A4 (Homo sapiens, UniProt P08684); experiment: Inhibition of CYP3A4 at up to 50 uM; type: ADME
Sequence of Cytochrome P450 3A4 (P08684 whole entry): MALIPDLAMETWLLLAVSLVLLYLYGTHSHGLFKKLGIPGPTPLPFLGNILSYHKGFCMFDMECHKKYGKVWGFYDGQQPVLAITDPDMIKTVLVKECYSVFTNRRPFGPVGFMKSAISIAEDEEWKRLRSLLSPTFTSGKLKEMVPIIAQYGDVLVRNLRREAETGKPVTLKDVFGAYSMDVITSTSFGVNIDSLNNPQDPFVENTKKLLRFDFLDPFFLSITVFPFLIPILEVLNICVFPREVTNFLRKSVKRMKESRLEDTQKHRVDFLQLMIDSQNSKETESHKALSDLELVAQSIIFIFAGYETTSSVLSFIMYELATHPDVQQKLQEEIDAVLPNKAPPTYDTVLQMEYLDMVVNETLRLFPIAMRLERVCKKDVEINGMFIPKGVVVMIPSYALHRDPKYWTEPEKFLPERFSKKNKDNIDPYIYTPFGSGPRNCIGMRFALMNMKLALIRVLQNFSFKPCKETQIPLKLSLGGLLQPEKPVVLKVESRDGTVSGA

[11] = Volume of distribution at steady state in Sprague-Dawley rat at 1 mg/kg, iv; type: ADME, organism-based; parameters: dose 1 mg/kg, route intravenous; conditions: in vivo, read-out: Vdss
How it was run: (§2)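 Intravenous dose of 1 mg/kg. Blood sampled at 0.50, 1, 2, 4, 8 and 24 h. Plasma obtained by centrifugation at 10 000 rpm for 5 min and kept at −20 °C until analysis.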

[12] = Half life in Sprague-Dawley rat at 10 mg/kg, po; type: ADME, organism-based; parameters: dose 10 mg/kg, route oral; conditions: in vivo
[13] = biological target: Cytochrome P450 2C9 (Homo sapiens, UniProt P11712); experiment: Inhibition of CYP2C9 at up to 50 uM; type: ADME
Sequence of Cytochrome P450 2C9 (P11712 whole entry): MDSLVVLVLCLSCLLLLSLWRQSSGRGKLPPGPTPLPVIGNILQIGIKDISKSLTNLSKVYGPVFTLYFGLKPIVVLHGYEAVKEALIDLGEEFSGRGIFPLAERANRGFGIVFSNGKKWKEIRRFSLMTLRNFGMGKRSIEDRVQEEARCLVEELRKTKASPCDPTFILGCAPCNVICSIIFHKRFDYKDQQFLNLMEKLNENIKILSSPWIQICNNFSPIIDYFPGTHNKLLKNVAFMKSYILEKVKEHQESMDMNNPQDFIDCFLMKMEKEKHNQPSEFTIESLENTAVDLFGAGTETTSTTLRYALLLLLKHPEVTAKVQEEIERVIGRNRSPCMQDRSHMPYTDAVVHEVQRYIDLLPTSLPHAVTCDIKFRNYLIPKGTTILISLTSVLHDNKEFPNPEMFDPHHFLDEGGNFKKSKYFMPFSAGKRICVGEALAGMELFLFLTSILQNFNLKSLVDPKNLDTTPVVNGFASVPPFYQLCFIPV

[14] = biological target: T5, A disintegrin and metalloproteinase with thrombospondin motifs 5 (Homo sapiens, UniProt Q9UNA0); experiment: Inhibition of human recombinant aggrecanase 2 after 150 mins by fluorescence plate reader
T5 sequence (Q9UNA0 whole entry): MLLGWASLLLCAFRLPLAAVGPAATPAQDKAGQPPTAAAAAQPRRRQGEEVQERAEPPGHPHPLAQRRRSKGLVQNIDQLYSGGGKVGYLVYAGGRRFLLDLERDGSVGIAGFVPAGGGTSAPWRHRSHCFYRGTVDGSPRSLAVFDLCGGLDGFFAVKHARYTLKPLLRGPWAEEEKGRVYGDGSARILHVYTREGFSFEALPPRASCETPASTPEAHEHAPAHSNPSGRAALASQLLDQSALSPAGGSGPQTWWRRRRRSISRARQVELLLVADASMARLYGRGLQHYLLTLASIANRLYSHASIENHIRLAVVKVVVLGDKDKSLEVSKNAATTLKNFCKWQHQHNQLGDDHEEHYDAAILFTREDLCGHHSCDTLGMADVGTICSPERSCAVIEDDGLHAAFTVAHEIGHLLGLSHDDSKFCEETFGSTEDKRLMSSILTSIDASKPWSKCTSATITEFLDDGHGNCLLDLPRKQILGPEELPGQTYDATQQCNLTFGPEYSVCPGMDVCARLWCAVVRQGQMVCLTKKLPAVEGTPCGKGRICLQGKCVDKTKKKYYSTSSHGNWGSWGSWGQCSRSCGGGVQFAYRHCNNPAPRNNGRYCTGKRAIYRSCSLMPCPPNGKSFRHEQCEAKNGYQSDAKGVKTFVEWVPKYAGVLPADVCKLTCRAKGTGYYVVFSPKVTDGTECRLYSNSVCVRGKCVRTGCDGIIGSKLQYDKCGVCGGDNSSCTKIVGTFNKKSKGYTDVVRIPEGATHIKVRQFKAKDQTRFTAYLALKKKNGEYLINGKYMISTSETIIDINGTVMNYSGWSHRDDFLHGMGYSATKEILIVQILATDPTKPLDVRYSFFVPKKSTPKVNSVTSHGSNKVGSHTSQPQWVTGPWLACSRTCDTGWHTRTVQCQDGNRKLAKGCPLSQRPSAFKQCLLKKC

[15] = Cmax in Sprague-Dawley rat at 10 mg/kg, po; type: ADME, organism-based; parameters: dose 10 mg/kg, route oral; conditions: in vivo
[16] = biological target: Disintegrin and metalloproteinase domain-containing protein 17 (Homo sapiens, UniProt P78536); experiment: Inhibition of human recombinant TACE after 60 mins by fluorescence plate reader
Sequence of Disintegrin and metalloproteinase domain-containing protein 17 (P78536 whole entry, the tested form may be a part): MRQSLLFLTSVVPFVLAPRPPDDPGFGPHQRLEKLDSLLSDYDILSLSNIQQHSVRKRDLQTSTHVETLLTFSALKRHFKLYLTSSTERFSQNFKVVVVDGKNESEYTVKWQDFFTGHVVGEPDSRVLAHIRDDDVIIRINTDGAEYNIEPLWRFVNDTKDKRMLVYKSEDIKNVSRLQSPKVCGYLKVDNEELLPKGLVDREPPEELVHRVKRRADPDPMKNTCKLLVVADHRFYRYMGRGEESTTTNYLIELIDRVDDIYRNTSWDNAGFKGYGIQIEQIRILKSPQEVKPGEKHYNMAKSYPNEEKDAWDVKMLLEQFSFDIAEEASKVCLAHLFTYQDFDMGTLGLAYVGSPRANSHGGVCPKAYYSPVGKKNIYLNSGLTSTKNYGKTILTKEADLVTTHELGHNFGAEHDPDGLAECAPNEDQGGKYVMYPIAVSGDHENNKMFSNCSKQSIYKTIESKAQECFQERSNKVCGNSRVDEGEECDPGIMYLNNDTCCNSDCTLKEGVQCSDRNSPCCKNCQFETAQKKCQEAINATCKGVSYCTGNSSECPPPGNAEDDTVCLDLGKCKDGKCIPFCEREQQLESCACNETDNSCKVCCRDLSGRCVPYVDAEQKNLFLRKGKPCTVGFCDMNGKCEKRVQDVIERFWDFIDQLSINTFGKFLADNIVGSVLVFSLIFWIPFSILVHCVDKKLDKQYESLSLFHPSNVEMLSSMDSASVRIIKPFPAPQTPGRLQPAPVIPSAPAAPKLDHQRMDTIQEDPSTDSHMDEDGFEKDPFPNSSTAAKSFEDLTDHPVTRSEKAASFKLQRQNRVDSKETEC
How it was run: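 rh-TACE at 80 ng/mL with 10 μM MCA-Pro-Leu-Ala-Gln-Ala-Val-Dpa-Arg-Ser-Ser-Ser-Arg-NH₂, in 100 mM Tris-HCl pH 7.5, 150 mM NaCl, 10 mM CaCl₂, 0.05% Brij-35. Inhibitor preincubated for 15 min at 25 °C. Fluorescence (ex 325/em 405 nm) read at 60 min. IC50 from three linear-range points; mean of ≥2.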

[17] = biological target: Cytochrome P450 2C19 (Homo sapiens, UniProt P33261); experiment: Inhibition of CYP2C19 at up to 50 uM; type: ADME
Sequence of Cytochrome P450 2C19 (P33261 whole entry): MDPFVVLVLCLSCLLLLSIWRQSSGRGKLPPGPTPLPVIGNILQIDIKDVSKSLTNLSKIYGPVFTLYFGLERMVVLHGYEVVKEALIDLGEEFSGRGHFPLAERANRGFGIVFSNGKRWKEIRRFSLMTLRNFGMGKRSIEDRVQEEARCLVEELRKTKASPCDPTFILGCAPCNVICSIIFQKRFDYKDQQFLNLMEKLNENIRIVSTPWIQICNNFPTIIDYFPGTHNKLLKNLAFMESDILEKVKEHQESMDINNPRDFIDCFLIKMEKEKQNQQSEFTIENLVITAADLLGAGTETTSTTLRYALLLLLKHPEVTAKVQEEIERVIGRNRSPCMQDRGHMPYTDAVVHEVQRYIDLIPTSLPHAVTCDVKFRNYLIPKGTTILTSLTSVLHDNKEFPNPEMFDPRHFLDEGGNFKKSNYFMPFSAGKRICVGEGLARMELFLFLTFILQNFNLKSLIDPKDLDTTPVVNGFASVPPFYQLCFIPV

[18] = AUC in Sprague-Dawley rat at 10 mg/kg, po; type: ADME, organism-based; parameters: dose 10 mg/kg, route oral; conditions: plasma
[19] = system: Rattus norvegicus; experiment: Oral bioavailability in Sprague-Dawley rat at 10 mg/kg; type: ADME, organism-based; conditions: in vivo
[20] = Clearance in Sprague-Dawley rat at 1 mg/kg, iv; type: ADME, organism-based; parameters: dose 1 mg/kg, route intravenous; conditions: in vivo; how it was run: as §2

Row | IC50 [1] | IC50 [2] | IC50 [3] | IC50 [4] | IC50 [5] | inhibition (INH) [6] | inhibition (INH) [7] | IC50 [8] | inhibition (INH) [9] | inhibition (INH) [10] | Vd [11] | half-life [12] | inhibition (INH) [13] | IC50 [14] | Cmax [15] | IC50 [16] | inhibition (INH) [17] | AUC [18] | F [19] | clearance [20] | Structure (SMILES)
1 | 3.4 nM | 3.9 nM | 4 nM | 68 nM | 58 nM | – | – | – | – | – | – | – | – | – | – | – | – | – | – | – | C[C@@H]1[C@H](c2ccccc2)[C@]1(NS(=O)(=O)c1ccc(-n2cc(Cl)cn2)s1)C(=O)O
2 | – | > 10000 nM | – | – | – | Not Active | Not Active | > 10000 nM | Not Active | Not Active | 0.7 L/kg | 2 h | Not Active | 14 nM | 17.4 µM | > 10000 nM | Not Active | 76.9 µM·h | 196% | 10 mL/min/kg | C[C@@H]1[C@](C)(c2ccccc2)[C@]1(NS(=O)(=O)N1CCn2c(nc3cc(F)ccc32)C1)C(=O)O
